Key:
Mus musculus = test: Immunomodulatory activity in ip dosed BALB/c mouse assessed as reduction in lymphocyte using FITC-conjugated hamster antimouse CD3e antibody by flow cytometry; format: functional
Outline: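 Male BALB/c mice given the alcohol form intraperitoneally; peripheral blood taken from posterior vena cava 24 h later, hemolyzed and fixed. CD3+ T and CD45R+ (B220) B cells counted by two-colour flow cytometry. ED50 is the dose lowering lymphocyte count by 50% versus vehicle-treated controls; 5 animals per compound.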

[1] = molecular target: Sphingosine 1-phosphate receptor 3 (Homo sapiens, UniProt Q99500); test: Agonist activity at human S1P3 receptor expressed in CHO cells assessed as intracellular calcium mobilization; format: functional, cell-based
Sequence of Sphingosine 1-phosphate receptor 3 (Q99500 whole entry): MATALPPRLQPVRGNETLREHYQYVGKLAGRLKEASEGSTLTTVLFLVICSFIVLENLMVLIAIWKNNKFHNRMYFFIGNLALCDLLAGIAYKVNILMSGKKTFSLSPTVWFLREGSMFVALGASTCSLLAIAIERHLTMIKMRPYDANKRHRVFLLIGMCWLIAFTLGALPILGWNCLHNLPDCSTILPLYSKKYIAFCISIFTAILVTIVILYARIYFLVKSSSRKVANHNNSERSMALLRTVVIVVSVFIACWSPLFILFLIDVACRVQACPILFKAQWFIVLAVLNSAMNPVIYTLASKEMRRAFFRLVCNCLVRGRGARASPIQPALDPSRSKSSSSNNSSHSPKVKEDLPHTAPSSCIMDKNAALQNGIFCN

[2] = molecular target: Sphingosine 1-phosphate receptor 1 (Homo sapiens, UniProt P21453); test: Agonist activity at human S1P1 receptor expressed in human Chem1 cells assessed as intracellular calcium mobilization; format: functional, cell-based
Sequence of Sphingosine 1-phosphate receptor 1 (P21453 whole entry): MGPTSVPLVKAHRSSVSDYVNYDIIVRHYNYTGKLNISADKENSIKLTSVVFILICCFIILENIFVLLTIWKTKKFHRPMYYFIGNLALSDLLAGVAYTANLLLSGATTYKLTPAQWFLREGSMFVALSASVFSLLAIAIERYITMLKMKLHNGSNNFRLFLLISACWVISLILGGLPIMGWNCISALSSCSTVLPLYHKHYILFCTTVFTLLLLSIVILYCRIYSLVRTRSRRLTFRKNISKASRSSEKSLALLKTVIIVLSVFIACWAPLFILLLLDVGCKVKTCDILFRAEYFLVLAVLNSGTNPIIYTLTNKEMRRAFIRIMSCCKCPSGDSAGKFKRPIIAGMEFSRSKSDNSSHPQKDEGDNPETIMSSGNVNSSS

Rattus norvegicus = test: Toxicity in iv dosed Sprague-Dawley rat assessed as reduction in heart rate; format: organism-based; conditions: in vivo
Outline: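 Male Sprague-Dawley rats anesthetized with ip pentobarbital sodium (50 mg/kg); phosphate form injected iv over about 30 s at 0.03 to 3 mg/kg. Heart rate counted from R waves of lead II ECG before dosing and 1, 2, 3, 4, 5, 10 and 15 min after. ID50 is the dose lowering heart rate by 50% versus vehicle control; 3-6 animals per compound.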

SMILES	ED50 (Mus musculus)	EC50 [1]	EC50 [2]	ID50 (Rattus norvegicus)
COc1ccc(Sc2ccc(-c3ccc(CCC(N)(CO)CO)cc3)c(F)c2)cc1	0.28 mg/kg			
COc1cccc(Sc2ccc(-c3ccc(CCC(N)(CO)CO)cc3)c(F)c2)c1	0.11 mg/kg			
NC(CO)(CO)CCc1ccc(-c2ccc(SCc3ccccc3)cc2F)cc1	0.04 mg/kg			
Cc1ccc(Sc2ccc(-c3ccc(CCC(N)(CO)COP(=O)(O)O)cc3)c(F)c2)cc1 (configuration not stated)		> 1000 nM	3 nM	
CC(C)c1ccc(Sc2ccc(-c3ccc(CCC(N)(CO)CO)cc3)c(F)c2)cc1	0.15 mg/kg			
CCCCOc1ccc(-c2ccc(CCC(N)(CO)COP(=O)(O)O)cc2)c(F)c1.F (configuration not stated)		51 nM	0.53 nM	0.009 mg/kg
CCCCOc1cc(F)c(-c2ccc(CCC(N)(CO)COP(=O)(O)O)cc2)cc1F (configuration not stated)		> 1000 nM	1.2 nM	
CCCCOc1ccc(-c2ccc(CCC(N)(CO)COP(=O)(O)O)cc2)cc1Cl (configuration not stated)		> 1000 nM	3.1 nM	
NC(CO)(CO)CCc1ccc(-c2ccc(Sc3ccc(C(F)(F)F)cc3)cc2F)cc1	0.34 mg/kg			
Cc1cccc(Sc2ccc(-c3ccc(CCC(N)(CO)COP(=O)(O)O)cc3)c(F)c2)c1 (configuration not stated)		> 1000 nM	2 nM	0.063 mg/kg
Cc1ccc(Sc2ccc(-c3ccc(CCC(N)(CO)COP(=O)(O)O)c(Cl)c3)c(F)c2)cc1 (configuration not stated)		> 1000 nM	4.2 nM	0.016 mg/kg
NC(CO)(CO)CCc1ccc(-c2ccc(Oc3ccccc3)cc2)cc1Cl	0.16 mg/kg			
NC(CO)(CO)CCc1ccc(-c2ccc(OCc3ccccc3)cc2)cc1Cl	0.13 mg/kg			
CCCCOc1ccc(-c2ccc(CCC(N)(CO)CO)cc2)c(C)c1	3.4 mg/kg			
NC(CO)(CO)CCc1ccc(-c2ccc(Sc3ccc(F)cc3)cc2F)cc1	0.07 mg/kg			
NC(CO)(CO)CCc1ccc(-c2ccc(Sc3cccc(F)c3)cc2F)cc1	0.16 mg/kg			
NC(CO)(CCc1ccc(-c2ccc(OCc3ccccc3)cc2)cc1Cl)COP(=O)(O)O (configuration not stated)		13 nM	1.6 nM	0.017 mg/kg
NC(CO)(CO)CCc1ccc(-c2ccc(OCc3ccccc3)cc2F)cc1	0.01 mg/kg			
NC(CO)(CO)CCc1ccc(-c2ccc(SCc3ccccc3)cc2)cc1Cl	0.08 mg/kg			
NC(CO)(CO)CCc1ccc(-c2ccc(Sc3ccccc3)cc2F)cc1	0.42 mg/kg			
NC(CO)(CCc1ccc(-c2ccc(SCc3ccccc3)cc2F)cc1)COP(=O)(O)O (configuration not stated)		4.9 nM	0.84 nM	0.008 mg/kg
NC(CO)(CO)CCc1ccc(-c2ccc(Sc3ccc(Cl)cc3)cc2F)cc1	0.18 mg/kg			
CCc1ccc(Sc2ccc(-c3ccc(CCC(N)(CO)CO)cc3)c(F)c2)cc1	0.04 mg/kg			
CCCCOc1cc(F)c(-c2ccc(CCC(N)(CO)CO)cc2)cc1F	0.15 mg/kg			

SMILES	ED50 (Mus musculus)	EC50 [1]	EC50 [2]	ID50 (Rattus norvegicus)
CCCCOc1ccc(-c2ccc(CCC(N)(CO)CO)cc2)cc1F	0.21 mg/kg			
CCCCOc1ccc(-c2ccc(CCC(N)(CO)CO)cc2)cc1Cl	1.3 mg/kg			
NC(CO)(CO)CCc1ccc(-c2ccc(Oc3ccccc3)cc2)cc1	0.25 mg/kg			
CCCCOc1ccc(-c2ccc(CCC(N)(CO)COP(=O)(O)O)cc2)cc1F (configuration not stated)		> 1000 nM	1.3 nM	
CCCCCc1ccc(-c2ccc(CCC(N)(CO)CO)c(Cl)c2)cc1	0.11 mg/kg			
CCCCOc1ccc(-c2ccc(CCC(N)(CO)CO)cc2)cc1	0.22 mg/kg			
CCCCOc1ccc(-c2ccc(CCC(N)(CO)CO)c(Cl)c2)cc1	0.08 mg/kg			
NC(CO)(CCc1ccc(-c2ccc(OCc3ccccc3)cc2F)cc1)COP(=O)(O)O (configuration not stated)		4.1 nM	1.1 nM	0.014 mg/kg
Cc1ccc(Oc2ccc(-c3ccc(CCC(N)(CO)COP(=O)(O)O)cc3)c(F)c2)cc1 (configuration not stated)		83 nM	1.8 nM	0.016 mg/kg
NC(CO)(CCc1ccc(-c2ccc(Sc3ccccc3)cc2F)cc1)COP(=O)(O)O (configuration not stated)		> 1000 nM	3.6 nM	
CCCCOc1ccc(-c2ccc(CCC(N)(CO)CO)cc2)c(F)c1	0.06 mg/kg			
CCCCOc1ccc(-c2ccc(CCC(N)(CO)COP(=O)(O)O)c(Cl)c2)cc1 (configuration not stated)		> 1000 nM	0.62 nM	0.013 mg/kg
Cc1ccc(Oc2ccc(-c3ccc(CCC(N)(CO)CO)cc3)c(F)c2)cc1	0.04 mg/kg			
Cc1ccc(Sc2ccc(-c3ccc(CCC(N)(CO)CO)cc3)c(F)c2)cc1	0.05 mg/kg			
Cc1cccc(Sc2ccc(-c3ccc(CCC(N)(CO)CO)cc3)c(F)c2)c1	0.13 mg/kg			
Cc1ccc(Sc2ccc(-c3ccc(CCC(N)(CO)CO)c(Cl)c3)c(F)c2)cc1	0.04 mg/kg			
NC(CO)(CCc1ccc(-c2ccc(Oc3ccccc3)cc2)cc1)COP(=O)(O)O (configuration not stated)		> 1000 nM	21 nM	0.14 mg/kg
NC(CO)(CCc1ccc(-c2ccc(Oc3ccccc3)cc2)cc1Cl)COP(=O)(O)O (configuration not stated)		> 1000 nM	4.7 nM	0.087 mg/kg
CCCCCc1ccc(-c2ccc(CCC(N)(CO)CO)cc2)c(F)c1	0.1 mg/kg			
CCCCCc1ccc(-c2ccc(CCC(N)(CO)COP(=O)(O)O)cc2)c(F)c1 (configuration not stated)		> 1000 nM	1.1 nM	
CCCCCc1ccc(-c2ccc(CCC(N)(CO)COP(=O)(O)O)c(Cl)c2)cc1 (configuration not stated)		> 1000 nM	0.64 nM	
CCCCOc1ccc(-c2ccc(CCC(N)(CO)COP(=O)(O)O)cc2)cc1 (configuration not stated)		> 1000 nM	0.81 nM	0.008 mg/kg
CCCCCCCCc1ccc(CCC(N)(CO)COP(=O)(O)O)cc1 (configuration not stated)				0.012 mg/kg
CCCCCCCCc1ccc(CCC(N)(CO)CO)cc1 [FINGOLIMOD]	0.02 mg/kg			

From ChEMBL document CHEMBL1156200, “Removal of sphingosine 1-phosphate receptor-3 (S1P(3)) agonism is essential, but inadequate to obtain immunomodulating 2-aminopropane-1,3-diol S1P(1) agonists with reduced effect on heart rate” (J Med Chem, 2010)
